Test results reported in ChEMBL document CHEMBL1765003, “Discovery of (1S,2R,3R)-2,3-dimethyl-2-phenyl-1-sulfamidocyclopropanecarboxylates: novel and highly selective aggrecanase inhibitors” (J Med Chem, 2011).

Assays:
[1] = target: Matrix metalloproteinase-9 (Homo sapiens, UniProt P14780); test: Inhibition of human recombinant MMP9 after 60 mins by fluorescence plate reader
Method in brief: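 rh-MMP-9 at 4 ng/mL with 10 μM MOCAc-Pro-Leu-Gly-Leu-A2pr(Dnp)-Ala-Arg-NH₂, in 100 mM Tris-HCl pH 7.5, 150 mM NaCl, 10 mM CaCl₂, 0.05% Brij-35. Enzyme and inhibitor preincubated for 15 min at 25 °C before substrate. Fluorescence (ex 325/em 405 nm) read at 60 min. IC50 from three linear-range points; ≥2 runs averaged.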

[2] = target: T1, A disintegrin and metalloproteinase with thrombospondin motifs 4 (Homo sapiens, UniProt O75173); test: Inhibition of human recombinant aggrecanase 1 after 150 mins by fluorescence plate reader
T1 sequence (O75173 whole entry): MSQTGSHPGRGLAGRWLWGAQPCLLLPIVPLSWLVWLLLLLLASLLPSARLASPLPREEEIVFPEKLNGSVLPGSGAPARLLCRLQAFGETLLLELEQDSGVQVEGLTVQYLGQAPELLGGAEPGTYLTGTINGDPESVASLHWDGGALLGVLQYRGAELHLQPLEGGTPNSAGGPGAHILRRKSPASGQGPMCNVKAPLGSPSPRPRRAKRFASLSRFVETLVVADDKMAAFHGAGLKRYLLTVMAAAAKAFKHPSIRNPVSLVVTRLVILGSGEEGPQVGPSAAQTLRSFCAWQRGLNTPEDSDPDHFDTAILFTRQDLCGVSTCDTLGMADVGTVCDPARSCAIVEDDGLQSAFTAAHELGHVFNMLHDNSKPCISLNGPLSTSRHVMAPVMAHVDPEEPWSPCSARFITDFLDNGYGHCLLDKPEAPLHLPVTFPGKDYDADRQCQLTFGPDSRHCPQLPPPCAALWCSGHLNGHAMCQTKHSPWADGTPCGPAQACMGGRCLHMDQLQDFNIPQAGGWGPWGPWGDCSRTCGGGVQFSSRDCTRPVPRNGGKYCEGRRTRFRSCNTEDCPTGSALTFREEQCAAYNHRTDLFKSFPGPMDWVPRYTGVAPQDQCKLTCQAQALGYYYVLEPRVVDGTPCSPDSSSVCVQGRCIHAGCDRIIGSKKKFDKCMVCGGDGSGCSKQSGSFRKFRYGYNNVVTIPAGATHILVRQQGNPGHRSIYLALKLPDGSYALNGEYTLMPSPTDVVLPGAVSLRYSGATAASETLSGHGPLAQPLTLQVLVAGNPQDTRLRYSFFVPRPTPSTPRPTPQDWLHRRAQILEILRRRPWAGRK

Collagenase 3 = Collagenase 3 (Homo sapiens, UniProt P45452); test: Inhibition of human recombinant MMP13 after 60 mins by fluorescence plate reader
Method in brief: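 rh-MMP-13 at 40 ng/mL with 5 μM 7-MCA-Pro-CHA-Gly-NVal-His-Ala-DPA, in Tris-HCl pH 7.5/NaCl/CaCl₂/0.05% Brij-35. Pretreatment with inhibitor for 15 min at 25 °C, then substrate started the reaction. Fluorescence (ex 325/em 405 nm) read at 60 min. IC50 from three central linear points, averaged over ≥2 determinations.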

[3] = target: Matrix metalloproteinase-14 (Homo sapiens, UniProt P50281); test: Inhibition of human recombinant MMP14 after 60 mins by fluorescence plate reader
Method in brief: (§1)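 Recombinant human enzyme at 20 ng/mL with 10 μM MOCAc-Lys-Pro-Leu-Gly-Leu-A2pr(Dnp)-Ala-Arg-NH₂, in 100 mM Tris-HCl pH 7.5, 150 mM NaCl, 10 mM CaCl₂, 0.05% Brij-35. Enzyme pretreated with inhibitor for 15 min at 25 °C, then substrate added. Fluorescence (ex 325, em 405 nm) read at 60 min. IC50 taken from three points in the linear range; mean of ≥2 determinations.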

Stromelysin-1 = Stromelysin-1 (Homo sapiens, UniProt P08254); test: Inhibition of human recombinant MMP3 after 60 mins by fluorescence plate reader
Method in brief: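 rh-MMP-3 at 40 ng/mL with 10 μM MOCAc-Arg-Pro-Lys-Pro-Val-Glu-Nva-Trp-Arg-Lys(Dnp)-NH₂, in Tris-HCl pH 7.5/NaCl/CaCl₂/Brij-35 buffer. Inhibitor preincubated for 15 min at 25 °C. Fluorescence (ex 325/em 405 nm) read at 60 min. IC50 from three central linear points; at least two determinations averaged.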

[4] = Clearance in Sprague-Dawley rat at 1 mg/kg, iv; assay type: ADME, organism-based; set-up: dose 1 mg/kg, route intravenous; settings: in vivo
Method in brief: (§2)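 Intravenous dose of 1 mg/kg. Blood sampled at 0.50, 1, 2, 4, 8 and 24 h. Plasma obtained by centrifugation at 10 000 rpm for 5 min and kept at −20 °C until analysis.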

Cytochrome P450 3A4 = Cytochrome P450 3A4 (Homo sapiens, UniProt P08684); test: Inhibition of CYP3A4 at up to 50 uM; assay type: ADME
Cytochrome P450 2A6 = target: T2, Cytochrome P450 2A6 (Homo sapiens, UniProt P11509); test: Inhibition of CYP2A6 at up to 50 uM; assay type: ADME
T2 sequence (P11509 whole entry): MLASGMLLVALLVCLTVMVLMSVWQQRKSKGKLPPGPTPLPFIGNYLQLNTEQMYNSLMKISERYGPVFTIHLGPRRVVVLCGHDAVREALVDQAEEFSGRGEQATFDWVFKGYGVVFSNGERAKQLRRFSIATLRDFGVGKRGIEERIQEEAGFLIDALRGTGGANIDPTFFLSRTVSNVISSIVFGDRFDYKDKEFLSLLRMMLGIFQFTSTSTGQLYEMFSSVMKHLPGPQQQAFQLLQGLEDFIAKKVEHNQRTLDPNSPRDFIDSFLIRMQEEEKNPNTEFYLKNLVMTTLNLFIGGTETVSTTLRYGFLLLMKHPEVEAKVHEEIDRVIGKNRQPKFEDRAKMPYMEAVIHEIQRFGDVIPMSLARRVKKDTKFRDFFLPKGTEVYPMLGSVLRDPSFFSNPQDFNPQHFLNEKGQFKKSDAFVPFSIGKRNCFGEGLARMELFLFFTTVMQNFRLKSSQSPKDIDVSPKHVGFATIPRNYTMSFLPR

Cytochrome P450 2C19 = Cytochrome P450 2C19 (Homo sapiens, UniProt P33261); test: Inhibition of CYP2C19 at up to 50 uM; assay type: ADME
[5] = Volume of distribution at steady state in Sprague-Dawley rat at 1 mg/kg, iv; assay type: ADME, organism-based; set-up: dose 1 mg/kg, route intravenous; settings: in vivo, read-out: Vdss; method in brief: as §2
Interstitial collagenase = target: T3, Interstitial collagenase (Homo sapiens, UniProt P03956); test: Inhibition of human recombinant MMP1 after 60 mins by fluorescence plate reader; method in brief: as §1
T3 sequence (P03956 whole entry): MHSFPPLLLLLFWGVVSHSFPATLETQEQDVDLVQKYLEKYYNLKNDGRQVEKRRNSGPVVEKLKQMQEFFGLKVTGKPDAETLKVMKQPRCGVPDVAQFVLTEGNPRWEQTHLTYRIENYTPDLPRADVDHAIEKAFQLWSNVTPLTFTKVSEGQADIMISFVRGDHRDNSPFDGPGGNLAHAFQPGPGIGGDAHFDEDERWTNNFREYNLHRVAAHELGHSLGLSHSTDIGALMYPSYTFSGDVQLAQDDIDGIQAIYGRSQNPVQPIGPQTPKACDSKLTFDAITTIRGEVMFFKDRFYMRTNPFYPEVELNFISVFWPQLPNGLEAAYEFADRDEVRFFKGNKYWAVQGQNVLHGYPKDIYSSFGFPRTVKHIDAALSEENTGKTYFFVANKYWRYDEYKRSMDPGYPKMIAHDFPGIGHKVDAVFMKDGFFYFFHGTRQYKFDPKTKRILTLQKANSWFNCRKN

[6] = target: T4, A disintegrin and metalloproteinase with thrombospondin motifs 5 (Homo sapiens, UniProt Q9UNA0); test: Inhibition of human recombinant aggrecanase 2 after 150 mins by fluorescence plate reader
T4 sequence (Q9UNA0 whole entry): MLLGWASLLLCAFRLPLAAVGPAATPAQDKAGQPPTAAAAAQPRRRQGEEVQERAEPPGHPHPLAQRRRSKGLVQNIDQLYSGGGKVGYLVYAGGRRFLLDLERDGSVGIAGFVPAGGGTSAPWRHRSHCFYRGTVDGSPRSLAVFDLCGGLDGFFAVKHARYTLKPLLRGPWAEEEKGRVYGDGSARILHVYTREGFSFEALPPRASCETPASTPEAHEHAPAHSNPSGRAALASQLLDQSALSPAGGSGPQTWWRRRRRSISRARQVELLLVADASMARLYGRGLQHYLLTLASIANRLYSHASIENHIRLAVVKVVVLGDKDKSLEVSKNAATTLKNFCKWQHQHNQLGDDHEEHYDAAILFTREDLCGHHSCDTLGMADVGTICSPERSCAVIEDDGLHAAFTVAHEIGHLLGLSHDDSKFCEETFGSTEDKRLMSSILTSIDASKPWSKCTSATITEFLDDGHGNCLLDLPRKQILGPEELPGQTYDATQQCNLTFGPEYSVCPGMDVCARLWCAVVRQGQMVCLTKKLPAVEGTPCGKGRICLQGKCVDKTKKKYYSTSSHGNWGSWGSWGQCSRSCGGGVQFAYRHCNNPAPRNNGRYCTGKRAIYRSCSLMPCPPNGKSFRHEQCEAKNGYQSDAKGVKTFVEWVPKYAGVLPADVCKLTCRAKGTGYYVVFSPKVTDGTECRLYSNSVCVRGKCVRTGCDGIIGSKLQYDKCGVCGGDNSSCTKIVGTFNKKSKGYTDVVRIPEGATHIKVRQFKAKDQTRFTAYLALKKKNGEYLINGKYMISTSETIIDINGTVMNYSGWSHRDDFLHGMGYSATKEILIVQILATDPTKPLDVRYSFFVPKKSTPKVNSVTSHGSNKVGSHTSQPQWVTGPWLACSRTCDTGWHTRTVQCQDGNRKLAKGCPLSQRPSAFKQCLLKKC

Rattus norvegicus = test: Oral bioavailability in Sprague-Dawley rat at 10 mg/kg; assay type: ADME, organism-based; settings: in vivo
[7] = Cmax in Sprague-Dawley rat at 10 mg/kg, po; assay type: ADME, organism-based; set-up: dose 10 mg/kg, route oral; settings: in vivo
[8] = target: Disintegrin and metalloproteinase domain-containing protein 17 (Homo sapiens, UniProt P78536); test: Inhibition of human recombinant TACE after 60 mins by fluorescence plate reader
Method in brief: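 rh-TACE at 80 ng/mL with 10 μM MCA-Pro-Leu-Ala-Gln-Ala-Val-Dpa-Arg-Ser-Ser-Ser-Arg-NH₂, in 100 mM Tris-HCl pH 7.5, 150 mM NaCl, 10 mM CaCl₂, 0.05% Brij-35. Inhibitor preincubated for 15 min at 25 °C. Fluorescence (ex 325/em 405 nm) read at 60 min. IC50 from three linear-range points; mean of ≥2.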

[9] = AUC in Sprague-Dawley rat at 10 mg/kg, po; assay type: ADME, organism-based; set-up: dose 10 mg/kg, route oral; settings: plasma
Cytochrome P450 2C9 = Cytochrome P450 2C9 (Homo sapiens, UniProt P11712); test: Inhibition of CYP2C9 at up to 50 uM; assay type: ADME
Cytochrome P450 1A2 = target: T5, Cytochrome P450 1A2 (Homo sapiens, UniProt P05177); test: Inhibition of CYP1A2 at up to 50 uM; assay type: ADME
T5 sequence (P05177 whole entry): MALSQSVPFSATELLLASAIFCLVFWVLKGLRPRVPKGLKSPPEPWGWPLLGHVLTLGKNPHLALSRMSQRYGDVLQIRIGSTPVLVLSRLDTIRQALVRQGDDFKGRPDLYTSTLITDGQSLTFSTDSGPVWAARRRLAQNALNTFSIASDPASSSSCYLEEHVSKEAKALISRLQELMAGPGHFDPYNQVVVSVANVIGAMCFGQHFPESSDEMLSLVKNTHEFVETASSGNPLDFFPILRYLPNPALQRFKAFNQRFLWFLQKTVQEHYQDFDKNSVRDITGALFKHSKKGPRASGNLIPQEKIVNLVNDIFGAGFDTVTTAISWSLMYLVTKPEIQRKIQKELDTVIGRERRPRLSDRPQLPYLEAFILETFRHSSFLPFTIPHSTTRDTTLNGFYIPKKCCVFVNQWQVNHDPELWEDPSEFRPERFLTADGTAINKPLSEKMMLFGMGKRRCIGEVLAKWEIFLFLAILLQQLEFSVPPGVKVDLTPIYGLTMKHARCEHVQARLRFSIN

[10] = Half life in Sprague-Dawley rat at 10 mg/kg, po; assay type: ADME, organism-based; set-up: dose 10 mg/kg, route oral; settings: in vivo
Cytochrome P450 2D6 = Cytochrome P450 2D6 (Homo sapiens, UniProt P10635); test: Inhibition of CYP2D6 at up to 50 uM; assay type: ADME
Chain of Cytochrome P450 2D6 (P10635 whole entry): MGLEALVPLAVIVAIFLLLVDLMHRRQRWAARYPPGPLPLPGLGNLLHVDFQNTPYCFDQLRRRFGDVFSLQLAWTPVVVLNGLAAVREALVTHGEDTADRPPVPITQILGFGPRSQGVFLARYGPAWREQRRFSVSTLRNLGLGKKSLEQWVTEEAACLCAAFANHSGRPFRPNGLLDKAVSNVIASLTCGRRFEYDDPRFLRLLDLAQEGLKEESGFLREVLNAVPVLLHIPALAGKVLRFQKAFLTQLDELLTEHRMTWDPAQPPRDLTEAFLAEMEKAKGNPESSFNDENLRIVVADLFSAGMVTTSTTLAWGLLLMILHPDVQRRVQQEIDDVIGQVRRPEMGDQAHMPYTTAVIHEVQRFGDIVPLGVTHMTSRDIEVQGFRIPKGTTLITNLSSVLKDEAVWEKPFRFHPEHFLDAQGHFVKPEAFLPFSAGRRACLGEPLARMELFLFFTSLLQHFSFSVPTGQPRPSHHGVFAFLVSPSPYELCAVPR

Chain of Disintegrin and metalloproteinase domain-containing protein 17 (P78536 whole entry, the tested form may be a part): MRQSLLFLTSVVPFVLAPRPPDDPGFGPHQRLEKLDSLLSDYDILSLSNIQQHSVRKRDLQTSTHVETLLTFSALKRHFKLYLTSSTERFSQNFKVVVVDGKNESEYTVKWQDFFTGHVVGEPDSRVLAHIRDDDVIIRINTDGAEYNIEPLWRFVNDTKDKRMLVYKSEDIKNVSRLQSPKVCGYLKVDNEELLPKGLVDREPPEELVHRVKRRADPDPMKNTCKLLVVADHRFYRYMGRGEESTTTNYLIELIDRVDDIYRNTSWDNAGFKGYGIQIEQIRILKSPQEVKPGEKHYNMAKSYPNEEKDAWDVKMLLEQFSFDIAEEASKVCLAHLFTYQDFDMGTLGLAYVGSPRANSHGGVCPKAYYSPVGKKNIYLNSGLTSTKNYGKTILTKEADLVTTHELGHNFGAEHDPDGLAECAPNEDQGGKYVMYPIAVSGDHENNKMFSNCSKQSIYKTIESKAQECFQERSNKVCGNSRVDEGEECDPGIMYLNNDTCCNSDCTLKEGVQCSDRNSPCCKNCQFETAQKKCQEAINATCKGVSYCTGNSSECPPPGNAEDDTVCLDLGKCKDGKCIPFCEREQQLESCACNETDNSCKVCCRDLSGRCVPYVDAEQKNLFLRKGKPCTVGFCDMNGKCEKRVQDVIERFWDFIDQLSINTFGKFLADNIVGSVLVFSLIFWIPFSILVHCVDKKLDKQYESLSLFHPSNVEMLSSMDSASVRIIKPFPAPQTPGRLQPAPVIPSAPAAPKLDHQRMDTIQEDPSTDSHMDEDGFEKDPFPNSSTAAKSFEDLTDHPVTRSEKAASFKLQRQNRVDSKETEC
Chain of Cytochrome P450 2C9 (P11712 whole entry): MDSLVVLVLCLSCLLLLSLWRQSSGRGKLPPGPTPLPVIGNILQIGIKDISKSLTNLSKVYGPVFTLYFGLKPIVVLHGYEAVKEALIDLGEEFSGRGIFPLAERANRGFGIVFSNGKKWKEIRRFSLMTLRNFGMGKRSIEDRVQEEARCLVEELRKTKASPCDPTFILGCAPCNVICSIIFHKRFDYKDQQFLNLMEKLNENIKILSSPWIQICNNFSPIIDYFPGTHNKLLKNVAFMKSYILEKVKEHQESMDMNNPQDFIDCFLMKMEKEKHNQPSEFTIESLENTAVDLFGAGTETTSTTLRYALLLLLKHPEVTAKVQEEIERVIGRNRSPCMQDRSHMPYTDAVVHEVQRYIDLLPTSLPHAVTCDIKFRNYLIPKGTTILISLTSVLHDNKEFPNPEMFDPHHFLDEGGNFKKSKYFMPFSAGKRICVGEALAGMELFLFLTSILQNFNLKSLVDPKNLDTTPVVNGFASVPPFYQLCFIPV
Chain of Cytochrome P450 2C19 (P33261 whole entry): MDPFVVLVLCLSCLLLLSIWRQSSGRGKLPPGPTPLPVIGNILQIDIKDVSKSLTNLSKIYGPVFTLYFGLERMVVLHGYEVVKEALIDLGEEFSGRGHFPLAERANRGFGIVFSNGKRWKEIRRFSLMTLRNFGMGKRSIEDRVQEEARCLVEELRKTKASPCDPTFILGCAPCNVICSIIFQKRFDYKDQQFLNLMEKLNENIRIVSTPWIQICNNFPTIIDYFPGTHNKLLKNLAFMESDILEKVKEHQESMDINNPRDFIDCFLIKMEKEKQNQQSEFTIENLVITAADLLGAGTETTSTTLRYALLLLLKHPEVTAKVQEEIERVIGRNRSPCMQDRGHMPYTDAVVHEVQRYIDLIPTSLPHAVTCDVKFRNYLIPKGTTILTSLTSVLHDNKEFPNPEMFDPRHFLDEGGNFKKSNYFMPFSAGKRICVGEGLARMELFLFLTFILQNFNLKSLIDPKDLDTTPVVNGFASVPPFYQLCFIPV
Chain of Matrix metalloproteinase-9 (P14780 whole entry): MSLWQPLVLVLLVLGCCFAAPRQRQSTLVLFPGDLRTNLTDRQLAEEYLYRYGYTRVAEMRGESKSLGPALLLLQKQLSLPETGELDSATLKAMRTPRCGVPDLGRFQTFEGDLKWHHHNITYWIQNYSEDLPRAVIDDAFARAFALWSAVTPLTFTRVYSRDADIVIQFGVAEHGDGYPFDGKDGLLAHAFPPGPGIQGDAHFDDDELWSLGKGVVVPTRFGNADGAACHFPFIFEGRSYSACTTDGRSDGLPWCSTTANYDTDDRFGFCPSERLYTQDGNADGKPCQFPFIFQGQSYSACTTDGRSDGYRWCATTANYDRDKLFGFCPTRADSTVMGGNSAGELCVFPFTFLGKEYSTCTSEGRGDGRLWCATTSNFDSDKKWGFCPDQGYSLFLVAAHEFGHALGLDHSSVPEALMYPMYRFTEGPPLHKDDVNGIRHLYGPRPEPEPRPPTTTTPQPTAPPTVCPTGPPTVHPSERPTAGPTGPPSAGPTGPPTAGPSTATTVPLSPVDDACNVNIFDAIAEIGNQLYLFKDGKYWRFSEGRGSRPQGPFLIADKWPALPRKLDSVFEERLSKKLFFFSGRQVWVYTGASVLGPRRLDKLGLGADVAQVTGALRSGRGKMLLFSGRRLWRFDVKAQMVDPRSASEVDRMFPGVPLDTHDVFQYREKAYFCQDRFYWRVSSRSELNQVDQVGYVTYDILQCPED
Chain of Stromelysin-1 (P08254 whole entry): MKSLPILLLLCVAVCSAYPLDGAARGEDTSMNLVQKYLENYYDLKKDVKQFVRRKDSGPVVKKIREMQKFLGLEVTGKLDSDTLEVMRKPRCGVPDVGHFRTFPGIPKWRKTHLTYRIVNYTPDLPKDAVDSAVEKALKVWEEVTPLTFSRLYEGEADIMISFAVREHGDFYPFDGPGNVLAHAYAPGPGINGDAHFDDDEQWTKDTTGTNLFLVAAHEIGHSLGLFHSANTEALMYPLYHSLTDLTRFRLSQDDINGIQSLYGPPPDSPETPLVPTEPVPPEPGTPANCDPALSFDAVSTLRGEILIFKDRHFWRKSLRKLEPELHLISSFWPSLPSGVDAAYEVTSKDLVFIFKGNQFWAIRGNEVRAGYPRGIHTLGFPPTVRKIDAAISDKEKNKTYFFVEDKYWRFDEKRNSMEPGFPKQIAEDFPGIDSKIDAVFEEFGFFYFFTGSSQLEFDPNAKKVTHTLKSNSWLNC
Chain of Cytochrome P450 3A4 (P08684 whole entry): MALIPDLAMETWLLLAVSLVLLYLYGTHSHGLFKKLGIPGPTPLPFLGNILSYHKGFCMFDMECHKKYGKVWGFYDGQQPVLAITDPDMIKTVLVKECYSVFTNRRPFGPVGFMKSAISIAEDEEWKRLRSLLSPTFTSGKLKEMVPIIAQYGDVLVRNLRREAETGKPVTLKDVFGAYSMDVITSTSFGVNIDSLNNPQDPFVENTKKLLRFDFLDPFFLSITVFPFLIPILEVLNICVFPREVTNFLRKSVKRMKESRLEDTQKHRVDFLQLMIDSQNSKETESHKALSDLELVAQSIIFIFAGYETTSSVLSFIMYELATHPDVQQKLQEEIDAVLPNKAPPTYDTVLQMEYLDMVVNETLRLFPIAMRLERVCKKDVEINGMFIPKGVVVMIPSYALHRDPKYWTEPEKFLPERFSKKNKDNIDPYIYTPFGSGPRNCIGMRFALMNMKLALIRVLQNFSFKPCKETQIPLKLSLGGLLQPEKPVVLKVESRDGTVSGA

SMILES	IC50 [1]	IC50 [2]	IC50 (Collagenase 3)	IC50 [3]	IC50 (Stromelysin-1)	clearance [4]	inhibition (INH) (Cytochrome P450 3A4)	inhibition (INH) (Cytochrome P450 2A6)	inhibition (INH) (Cytochrome P450 2C19)	Vd [5]	IC50 (Interstitial collagenase)	IC50 [6]	F (Rattus norvegicus)	Cmax [7]	IC50 [8]	AUC [9]	inhibition (INH) (Cytochrome P450 2C9)	inhibition (INH) (Cytochrome P450 1A2)	half-life [10]	inhibition (INH) (Cytochrome P450 2D6)
C[C@@H]1[C@H](c2ccccc2)[C@]1(NS(=O)(=O)c1ccc(-n2cc(Cl)cn2)s1)C(=O)O	58 nM	4 nM	3.4 nM	3.9 nM	68 nM															
C[C@@H]1[C@](C)(c2ccccc2)[C@]1(NS(=O)(=O)N1CCn2c(nc3cc(F)ccc32)C1)C(=O)O				> 10000 nM		10 mL/min/kg	Not Active	Not Active	Not Active	0.7 L/kg	> 10 µM	14 nM	196%	17.4 µM	> 10 µM	76.9 µM·h	Not Active	Not Active	120 min	Not Active
